ChEMBL document CHEMBL4359823, “Switching on the activity of 1,5-diaryl-pyrrole derivatives against drug-resistant ESKAPE bacteria: Structure-activity relationships and mode of action studies” (Eur J Med Chem, 2019)
Converted amounts (≈) assume the structure as drawn.

How the values were obtained:
Format in all cases: functional
[1] = tested on: Enterococcus faecalis; assay: Antibacterial activity against vancomycin resistant Enterococcus faecalis NCTC12204 measured after overnight incubation by microbroth dilution method
Summary of the method: (§1)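 Microbroth dilution: DMSO stocks diluted in water, 2-fold series. Overnight TSB cultures back-diluted to OD 0.01 and mixed 1:1 with compound. Incubated overnight at 37 °C; MIC taken as lowest concentration without visible growth (<0.1 OD600). Run in duplicate; matching DMSO levels checked for effect on growth.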

[2] = tested on: Enterococcus faecalis; assay: Antibacterial activity against vancomycin resistant Enterococcus faecalis NCTC12201 measured after overnight incubation by microbroth dilution method; summary of the method: as §1
[3] = tested on: Staphylococcus aureus; assay: Antibacterial activity against methicillin sensitive Staphylococcus aureus NCTC 6571 measured after overnight incubation by microbroth dilution method; summary of the method: as §1
[4] = tested on: Staphylococcus aureus; assay: Antibacterial activity against methicillin resistant Staphylococcus aureus NCTC13616 measured after overnight incubation by microbroth dilution method; summary of the method: as §1
[5] = tested on: Staphylococcus aureus; assay: Antibacterial activity against methicillin resistant Staphylococcus aureus NCTC13277 measured after overnight incubation by microbroth dilution method; summary of the method: as §1
[6] = tested on: Enterococcus faecalis; assay: Antibacterial activity against vancomycin sensitive Enterococcus faecalis NCTC775 measured after overnight incubation by microbroth dilution method; summary of the method: as §1
[7] = tested on: Klebsiella pneumoniae; assay: Antibacterial activity against Klebsiella pneumoniae NCTC13368 measured after overnight incubation by microbroth dilution method
Summary of the method: (§2)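 Microbroth dilution MIC. Compound DMSO stocks were diluted in water as a 2-fold series. Overnight TSB cultures were back-diluted to OD 0.01 and mixed 1:1 with compound. Plates were incubated overnight at 37 °C. MIC was the lowest concentration without visible growth (<0.1 OD600), run in duplicate.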

[8] = tested on: Klebsiella pneumoniae; assay: Antibacterial activity against Klebsiella pneumoniae M6 measured after overnight incubation by microbroth dilution method; summary of the method: as §2
[9] = tested on: Acinetobacter baumannii; assay: Antibacterial activity against Acinetobacter baumannii AYE measured after overnight incubation by microbroth dilution method; summary of the method: as §2
[10] = tested on: Acinetobacter baumannii; assay: Antibacterial activity against Acinetobacter baumannii ATCC 17978 measured after overnight incubation by microbroth dilution method; summary of the method: as §2
[11] = tested on: Pseudomonas aeruginosa; assay: Antibacterial activity against Pseudomonas aeruginosa PAO1 measured after overnight incubation by microbroth dilution method; summary of the method: as §2
[12] = tested on: Pseudomonas aeruginosa; assay: Antibacterial activity against Pseudomonas aeruginosa NCTC13437 measured after overnight incubation by microbroth dilution method; summary of the method: as §2
[13] = tested on: Escherichia coli; assay: Antibacterial activity against Escherichia coli NCTC12923 measured after overnight incubation by microbroth dilution method; summary of the method: as §2

Compound	MIC [1] [µg/mL]	MIC [2] [µg/mL]	MIC [3] [µg/mL]	MIC [4] [µg/mL]	MIC [5] [µg/mL]	MIC [6] [µg/mL]	MIC [7] [µg/mL]	MIC [8] [µg/mL]	MIC [9] [µg/mL]	MIC [10] [µg/mL]	MIC [11] [µg/mL]	MIC [12] [µg/mL]	MIC [13] [µg/mL]
Cc1c(CNC2C3CC4CC(C3)CC2C4)cc(-c2ccc(Cl)cc2)n1-c1ccc(Cl)cc1 (stereo not drawn)	2 (≈ 4.3 µM)	2 (≈ 4.3 µM)	4 (≈ 8.59 µM)	4 (≈ 8.59 µM)	4 (≈ 8.59 µM)	4 (≈ 8.59 µM)	> 128	> 128	> 128	> 128	> 128	> 128	> 128
Cc1c(CNC(C)C)cc(-c2ccc(Cl)cc2)n1-c1ccc(Cl)cc1	4 (≈ 10.7 µM)	8 (≈ 21.4 µM)	8 (≈ 21.4 µM)	8 (≈ 21.4 µM)	8 to 16 (≈ 21.4 to 42.9 µM)	8 (≈ 21.4 µM)	> 128	> 128	64 (≈ 171 µM)	32 (≈ 85.7 µM)	> 128	> 128	32 to 128 (≈ 85.7 to 343 µM)
Cc1cc(CNC2CCCCC2)c(C)n1-c1ccc(Cl)cc1	16 (≈ 50.5 µM)	32 (≈ 101 µM)	64 (≈ 202 µM)	64 (≈ 202 µM)	64 (≈ 202 µM)	32 (≈ 101 µM)	> 64	> 64	> 64	> 64	> 64	> 64	
Cc1ccc(C)c(-n2c(-c3ccc(Cl)cc3)cc(CNC3CCCCC3)c2C)c1	2 (≈ 4.91 µM)	4 (≈ 9.83 µM)	4 (≈ 9.83 µM)	4 (≈ 9.83 µM)	8 (≈ 19.7 µM)	4 (≈ 9.83 µM)	> 128	> 128	> 128	64 (≈ 157 µM)	> 128	> 128	> 128
Cc1c(CNC2CCCCC2)cc(-c2ccc(Cl)cc2)n1-c1cccc(F)c1	4 (≈ 10.1 µM)	4 (≈ 10.1 µM)	8 (≈ 20.2 µM)	8 (≈ 20.2 µM)	8 (≈ 20.2 µM)	8 (≈ 20.2 µM)	> 128	> 128	128 (≈ 322 µM)	128 (≈ 322 µM)	> 128	> 128	> 128
Cc1c(CNCC2CCCCC2)cc(-c2ccc(Cl)cc2)n1-c1ccc(Cl)cc1	2 (≈ 4.68 µM)	4 (≈ 9.36 µM)	4 (≈ 9.36 µM)	4 (≈ 9.36 µM)	4 (≈ 9.36 µM)	2 (≈ 4.68 µM)	> 128	> 128	> 128	> 128	> 128	> 128	> 128
Cc1c(CNC2CCC(N)CC2)cc(-c2ccc(Cl)cc2)n1-c1ccc(Cl)cc1 (stereo not drawn)	4 (≈ 9.34 µM)	8 (≈ 18.7 µM)	8 (≈ 18.7 µM)	8 (≈ 18.7 µM)	8 (≈ 18.7 µM)	8 (≈ 18.7 µM)	32 (≈ 74.7 µM)	16 (≈ 37.3 µM)	32 (≈ 74.7 µM)	16 (≈ 37.3 µM)	32 (≈ 74.7 µM)	32 (≈ 74.7 µM)	8 (≈ 18.7 µM)
Cc1c(CNCCCCCCCCNC(=N)N)cc(-c2ccc(Cl)cc2)n1-c1ccc(Cl)cc1	4 (≈ 7.99 µM)	8 (≈ 16 µM)	4 (≈ 7.99 µM)	4 (≈ 7.99 µM)	4 (≈ 7.99 µM)	8 (≈ 16 µM)	32 (≈ 63.9 µM)	16 (≈ 32 µM)	32 (≈ 63.9 µM)	8 (≈ 16 µM)	128 (≈ 256 µM)	64 (≈ 128 µM)	8 (≈ 16 µM)
Cc1c(CNC2CCCCC2)cc(-c2ccc(Cl)cc2)n1-c1ccc(Cl)cc1Cl	2 (≈ 4.47 µM)	4 (≈ 8.93 µM)	4 (≈ 8.93 µM)	4 (≈ 8.93 µM)	4 (≈ 8.93 µM)	4 (≈ 8.93 µM)	> 128	> 128	> 128	128 (≈ 286 µM)	> 128	> 128	> 128
Cc1c(CNCCNc2ccccc2)cc(-c2ccc(Cl)cc2)n1-c1ccc(Cl)cc1	4 to 8 (≈ 8.88 to 17.8 µM)	4 (≈ 8.88 µM)	4 to 8 (≈ 8.88 to 17.8 µM)	4 to 8 (≈ 8.88 to 17.8 µM)	4 to 8 (≈ 8.88 to 17.8 µM)	4 (≈ 8.88 µM)	> 128	> 128	> 128	> 128	> 128	> 128	> 128
Cc1cc(CNCc2ccccc2)c(C)n1-c1ccc(Cl)cc1	128 (≈ 394 µM)	> 128	> 128	> 128	> 128	> 128							
Cc1c(CNC2CCCCC2)cc(-c2ccc(Cl)cc2)n1-c1ccc(O)cc1	32 (≈ 81 µM)	32 (≈ 81 µM)	32 (≈ 81 µM)	8 to 64 (≈ 20.3 to 162 µM)	32 (≈ 81 µM)	64 (≈ 162 µM)	> 128	> 128	> 128	128 (≈ 324 µM)	> 128	> 128	> 128
